Active and inactive are the calls of the source. No cut-off for these calls is given here.

One test concerns the target T1, Histone deacetylase HD2 (Zea mays, UniProt Q94F81).
T1 sequence (Q94F81 whole entry): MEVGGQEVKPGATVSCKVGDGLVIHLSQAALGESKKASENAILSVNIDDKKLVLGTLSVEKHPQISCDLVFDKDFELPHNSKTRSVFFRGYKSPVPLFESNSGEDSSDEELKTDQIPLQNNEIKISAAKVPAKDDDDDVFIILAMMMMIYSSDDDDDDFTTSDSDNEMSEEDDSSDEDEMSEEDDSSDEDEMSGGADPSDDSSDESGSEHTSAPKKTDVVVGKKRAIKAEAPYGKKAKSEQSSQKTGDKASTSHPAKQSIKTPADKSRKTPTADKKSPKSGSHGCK
The test is described as follows: Inhibition of maize HD2.

The target in a further test is Histone deacetylase HD1B (Zea mays, UniProt Q9ZTP8). The experiment in a line: Inhibition of maize HD1B.
Test [1] has as its system U-937. The test is described as follows: Induction of apoptosis in U937 cells at 1 uM by AnnexinV/PI double satining. The test is classed as functional, Homo sapiens. An outline of the steps: (§1)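 U937 cells exposed 48 h at 1 or 5 µM; apoptosis read by Annexin V/propidium iodide double staining and FACS.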
Test [2] has as its system U-937. The experiment in a line: Induction of apoptosis in U937 cells at 5 uM by AnnexinV/PI double staining. The test is classed as functional. In short, it runs like this: as §1
The next test concerns the target Histone deacetylase 1 (Mus musculus, UniProt O09106). The experiment in a line: Inhibition of mouse HDAC1.
Test [3] has as its system Zea mays. The experiment in a line: Selectivity for HD1A class II HDAC over HD1B class I HDAC.
For test [4], the system named is U-937. The test is described as follows: Induction of granulocytic differentiation of U937 cells measured as CD11c expression level after 48 hrs at 1 uM. It counts as functional, Homo sapiens. In short, it runs like this: (§2)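 Granulocytic differentiation: U937 cells treated 48 h at 1 or 5 µM, stained with PE-conjugated anti-CD11c (PE mouse IgG1 control) 30 min at 4 °C in dark, resuspended in PBS with PI 0.25 µg/mL; FACS, PI-positive cells excluded; percent CD11c-positive PI-negative cells reported.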

Test [5] concerns U-937. The experiment in a line: Induction of granulocytic differentiation of U937 cells measured as CD11c expression level after 48 hrs at 5 uM. It counts as functional, Homo sapiens. In short, it runs like this:
as §2

Test [6] relates to U-937. The experiment in a line: Cell cycle arrest in U937 cells by accumulation at S/G2/M phase at 5 uM after 24 hrs. The following applies: Homo sapiens.
Test [7] relates to U-937. The experiment in a line: Cell cycle arrest in U937 cells by accumulation at G1 phase at 1 uM after 24 hrs. The test is classed as functional, cell-based. The following applies: Homo sapiens. In short, it runs like this:
(§3)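 U937 cells (RPMI, 10% FCS, kept at 200 000 cells/mL) treated 24 h at 1 or 5 µM (DMSO stocks); 2.5 × 10^5 cells resuspended in hypotonic buffer (0.1% Triton X-100, 0.1% sodium citrate, 50 µg/mL PI, RNAse A), 30 min dark; DNA content by flow cytometry; experiments performed three times.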

The test system of test [8] is U-937. The test is described as follows: Induction of H3 histone acetylation in U937 cells by Western blot analysis at 5 uM. It counts as functional, cell-based. To be noted: Homo sapiens. Background: A western blot detects proteins with antibodies after separation by electrophoresis.
Test [9] relates to U-937. The test is described as follows: Cell cycle arrest in U937 cells by accumulation at G1 phase at 5 uM after 24 hrs. The test is classed as functional, cell-based. The following applies: Homo sapiens. In short, it runs like this: as §3
Test [10] has as its system U-937. The test is described as follows: Antiproliferative activity against U937 cells at 5 uM. It counts as functional, cell-based. The following applies: Homo sapiens. An outline of the steps:
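U937 cells seeded at 200 000 cells/mL in RPMI/10% FCS with vehicle or inhibitor at 5 µM; living cells counted every 24 h by Trypan Blue exclusion; data plotted after three days; triplicate.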

In test [11] the target is T2, Histone deacetylase HD2 (Zea mays) (UniProt Q94F81).
T2 sequence (whole entry): T1 sequence (Q94F81 whole entry)
The experiment in a line: Inhibition of maize HD2 at 20.9 uM.

Test [12] relates to Zea mays. The test is described as follows: Inhibition of maize HD1A at 20.9 uM.
The target in test [13] is Histone deacetylase HD1B (Zea mays) (UniProt Q9ZTP8). The experiment in a line: Inhibition of maize HD1B at 20.9 uM.
Test [14] has as its target Histone deacetylase 1 (Homo sapiens) (UniProt Q13547). The experiment in a line: Inhibition of HDAC1 in U937 cell at 5 uM. The following applies: U-937. An outline of the steps: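 HDAC1 immunoprecipitated overnight at 4 °C from U937 lysates (1000 µg extract, anti-HDAC1; IgG negative control); 10 µL IP incubated overnight at 37 °C with 120 000 CPM [3H]acetyl-histone H4 peptide on streptavidin beads in HDAC buffer ± inhibitor (5 µM); released radioactivity by scintillation counting; quadruplicate.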

Test [15] addresses Histone deacetylase 4 (Homo sapiens) (UniProt P56524). The test is described as follows: Inhibition of HDAC4 in ZR75.1 cell at 5 uM. To be noted: ZR-75-1. An outline of the steps: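 HDAC4 immunoprecipitated overnight at 4 °C from ZR-75.1 breast cancer lysates (1000 µg extract, anti-HDAC4; IgG negative control); 10 µL IP incubated overnight at 37 °C with 120 000 CPM [3H]acetyl-histone H4 peptide on streptavidin beads in HDAC buffer ± inhibitor (5 µM); scintillation counting; quadruplicate.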

Test [16] relates to U-937. The experiment in a line: Induction of alpha-tubulin acetylation in U937 cells by Western blot analysis. To be noted: Homo sapiens. The test is classed as functional, cell-based. An outline of the steps: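 Western blot of U937 total protein extracts (25 µg) on 10% polyacrylamide gel, probed for acetylated alpha-tubulin (1:500); total ERKs used as loading control.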

Sequence of Histone deacetylase HD1B (Q9ZTP8 whole entry): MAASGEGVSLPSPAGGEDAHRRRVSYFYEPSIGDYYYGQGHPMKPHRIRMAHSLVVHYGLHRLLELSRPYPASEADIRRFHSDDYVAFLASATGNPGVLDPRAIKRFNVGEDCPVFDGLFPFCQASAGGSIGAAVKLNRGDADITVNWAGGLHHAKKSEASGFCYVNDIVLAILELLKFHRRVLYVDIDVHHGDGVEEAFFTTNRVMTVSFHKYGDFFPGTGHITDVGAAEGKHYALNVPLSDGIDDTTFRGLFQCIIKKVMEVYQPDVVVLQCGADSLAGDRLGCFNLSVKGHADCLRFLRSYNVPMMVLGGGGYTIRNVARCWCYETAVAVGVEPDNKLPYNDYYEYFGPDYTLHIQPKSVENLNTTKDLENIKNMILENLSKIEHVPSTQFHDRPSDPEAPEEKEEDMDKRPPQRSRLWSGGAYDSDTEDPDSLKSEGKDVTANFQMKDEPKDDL
Sequence of Histone deacetylase 1 (O09106 whole entry): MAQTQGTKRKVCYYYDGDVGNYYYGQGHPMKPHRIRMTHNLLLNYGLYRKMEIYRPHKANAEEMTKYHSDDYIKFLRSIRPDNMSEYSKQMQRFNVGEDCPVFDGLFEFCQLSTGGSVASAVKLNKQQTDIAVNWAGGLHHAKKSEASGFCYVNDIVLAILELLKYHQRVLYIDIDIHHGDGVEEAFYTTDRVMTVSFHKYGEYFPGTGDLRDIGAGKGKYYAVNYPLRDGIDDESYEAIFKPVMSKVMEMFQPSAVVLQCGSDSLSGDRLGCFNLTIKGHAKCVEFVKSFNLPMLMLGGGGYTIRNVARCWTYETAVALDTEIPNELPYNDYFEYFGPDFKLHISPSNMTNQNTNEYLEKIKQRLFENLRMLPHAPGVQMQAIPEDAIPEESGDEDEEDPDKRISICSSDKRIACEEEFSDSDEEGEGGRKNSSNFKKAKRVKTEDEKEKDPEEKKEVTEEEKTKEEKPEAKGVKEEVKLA
Sequence of Histone deacetylase 4 (Homo sapiens) (P56524 whole entry): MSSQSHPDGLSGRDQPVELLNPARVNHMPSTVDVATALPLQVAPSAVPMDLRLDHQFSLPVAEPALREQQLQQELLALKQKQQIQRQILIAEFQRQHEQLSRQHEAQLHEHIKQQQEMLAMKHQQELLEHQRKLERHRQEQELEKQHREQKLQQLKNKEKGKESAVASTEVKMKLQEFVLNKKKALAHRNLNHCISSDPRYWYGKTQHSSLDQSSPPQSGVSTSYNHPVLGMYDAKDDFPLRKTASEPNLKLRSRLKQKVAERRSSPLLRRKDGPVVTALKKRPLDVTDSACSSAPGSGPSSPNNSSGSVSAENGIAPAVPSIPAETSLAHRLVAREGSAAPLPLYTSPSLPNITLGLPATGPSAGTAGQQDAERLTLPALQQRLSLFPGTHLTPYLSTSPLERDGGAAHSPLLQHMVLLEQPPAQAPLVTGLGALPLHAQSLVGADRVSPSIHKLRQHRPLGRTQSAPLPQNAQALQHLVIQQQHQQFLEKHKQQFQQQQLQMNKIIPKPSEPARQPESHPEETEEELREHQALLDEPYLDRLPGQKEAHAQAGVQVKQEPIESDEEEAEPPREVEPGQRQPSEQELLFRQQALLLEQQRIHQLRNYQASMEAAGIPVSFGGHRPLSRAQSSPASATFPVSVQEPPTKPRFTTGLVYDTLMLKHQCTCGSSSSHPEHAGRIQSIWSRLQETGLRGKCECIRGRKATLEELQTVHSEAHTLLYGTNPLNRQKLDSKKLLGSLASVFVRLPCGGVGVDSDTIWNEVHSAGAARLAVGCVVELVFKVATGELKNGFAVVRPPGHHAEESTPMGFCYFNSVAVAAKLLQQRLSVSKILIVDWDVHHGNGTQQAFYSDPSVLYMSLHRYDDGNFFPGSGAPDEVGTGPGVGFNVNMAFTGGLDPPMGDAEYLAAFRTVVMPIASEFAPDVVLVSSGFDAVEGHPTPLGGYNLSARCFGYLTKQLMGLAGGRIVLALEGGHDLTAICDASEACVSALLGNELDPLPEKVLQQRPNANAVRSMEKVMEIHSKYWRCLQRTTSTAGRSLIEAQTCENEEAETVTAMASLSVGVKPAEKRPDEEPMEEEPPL
Sequence of Histone deacetylase 1 (Homo sapiens) (Q13547 whole entry): as the sequence (O09106 whole entry) above, with K8R, E399D, D424E counted along it
Sequence of Histone deacetylase HD1B (Zea mays) (Q9ZTP8 as listed by the source): as the sequence (Q9ZTP8 whole entry) above

What is called IC50 is the concentration needed to halve the response being measured. Low readings indicate higher potency, high ones lower potency. As to `O=C(/C=C/c1ccccc1CSc1nc(O)cc(Cc2ccccc2)n1)NO`, the IC50 was found to be 760 nM at Histone deacetylase HD2 and 1060 nM against Histone deacetylase HD1B.

In turn, `O=C(/C=C/c1cccc(CSc2nc(O)cc(Cc3ccccc3)n2)c1)NO` registered an Activity in the test with U-937 [1] of 8%. Moreover, in the test with U-937 [2] (Homo sapiens), the outcome was inactive. Further, the 50% inhibitory concentration (IC50) at Histone deacetylase 1 amounted to 90 nM; at Histone deacetylase HD2 it was 41 nM; against Histone deacetylase HD1B it was 42 nM.

Regarding `O=C(CCCCCCCSc1nc(O)cc(-c2ccccc2)n1)NO`, the Selectivity ratio in the test on Zea mays [3] is greater than 3.

`O=C(CCCCCCSc1nc(CCc2ccccc2)cc(=O)[nH]1)NO`: the IC50 against Histone deacetylase HD2 stood at 83 nM; against Histone deacetylase HD1B it was 62 nM.

For `O=C(CCCSc1nc(O)cc(-c2ccccc2)n1)NO`, the IC50 at Histone deacetylase HD2 came to 27 nM; at Histone deacetylase HD1B, 31 nM.

Take `O=C(CCCSc1nc(O)cc(CCc2ccccc2)n1)NO`: the half-maximal inhibitory concentration (IC50) against Histone deacetylase HD2 was 205 nM; at Histone deacetylase HD1B it was 170 nM.

Regarding `O=C(CCSc1nc(O)cc(CCc2ccccc2)n1)NO`, the IC50 against Histone deacetylase HD2 was 37 nM; against Histone deacetylase HD1B, 60 nM.

With `O=C(CCCCCCC(=O)Nc1ccccc1)NO` [VORINOSTAT], the Activity in the test with U-937 [2] is recorded as 98%; with U-937 [4] it was 48%; in the test with U-937 [5], 32%. For the same compound, the result in the test on U-937 [6] was Active.

Consider `O=C(CCCCCCCSc1nc(CCc2ccccc2)cc(=O)[nH]1)NO`, for which the IC50 against Histone deacetylase HD2 turned out to be 90 nM; against Histone deacetylase HD1B it was 62 nM.

`O=C(/C=C/c1cccc(CSc2nc(O)cc(-c3ccccc3)n2)c1)NO`: the outcome with U-937 [7], in the test on U-937 [8], in the test with U-937 [9] and in the test on U-937 [10] was Active. For the same compound, in the test on U-937 [2] (Homo sapiens), the outcome was inactive. Moreover, the IC50 was determined as 57 nM on Histone deacetylase 1, 17 nM at Histone deacetylase HD2 and 64 nM at Histone deacetylase HD1B. This compound showed an Activity in the test with U-937 [5] of 33%.

Consider `CC(c1ccccc1)c1cc(=O)[nH]c(SCCCCCC(=O)NO)n1` (stereo not drawn), for which the IC50 was 121 nM against Histone deacetylase 1, 9 nM on Histone deacetylase HD2 and 92 nM against Histone deacetylase HD1B.

As to `O=C(CCCCCSc1nc(C(c2ccccc2)c2ccccc2)cc(=O)[nH]1)NO`, the half-maximal inhibitory concentration (IC50) against Histone deacetylase HD2 turned out to be 52 nM; at Histone deacetylase HD1B, 58 nM.

`O=C(CCSc1nc(-c2ccccc2)cc(=O)[nH]1)NO`: the figures for the IC50 against Histone deacetylase HD2 and against Histone deacetylase HD1B were 822 nM and 890 nM, respectively.

A word on the inhibition: it is the drop in the measured response relative to a control, in per cent. For the compound `O=C(/C=C/Sc1nc(O)cc(-c2ccccc2)n1)NO`, the inhibition (in [11]; in the test on Zea mays [12]; in test [13]) was 0% each time.

As for `O=C(CCCCSc1nc(CCc2ccccc2)cc(=O)[nH]1)NO`, the IC50 on Histone deacetylase HD2 came to 40 nM; against Histone deacetylase HD1B, 46 nM.

Consider `O=C(CCCCSc1nc(O)cc(CCc2ccccc2)n1)NO`, for which the Selectivity ratio in the test on Zea mays [3] was greater than 3.

For `O=C(CCCCCSc1nc(Cc2ccccc2)cc(=O)[nH]1)NO`, in the test with U-937 [2] (Homo sapiens), the outcome was inactive. Further, the IC50 is 103 nM on Histone deacetylase 1 and 18 nM at Histone deacetylase HD1B. Also, the Activity with U-937 [5] was determined as 30%.

With `O=C(/C=C/c1ccccc1CSc1nc(O)cc(-c2ccccc2)n1)NO`, the IC50 at Histone deacetylase HD2 was 367 nM; against Histone deacetylase HD1B, 780 nM.

Take `O=C(CCCCCSc1nc(C2(c3ccccc3)CC2)cc(=O)[nH]1)NO`: the values for the half-inhibitory concentration (IC50) on Histone deacetylase HD2 and on Histone deacetylase HD1B were 62 nM and 47 nM, respectively.

Regarding `O=C(CCCCSc1nc(-c2ccccc2)cc(=O)[nH]1)NO`, the result in the test on U-937 [2] (Homo sapiens) was inactive. Moreover, the figures for the IC50 on Histone deacetylase 1, on Histone deacetylase HD2 and against Histone deacetylase HD1B were 40 nM, 8 nM and 10 nM, respectively. Besides, the inhibition in test [14] is 46%; in test [15], 0%. For the same compound, the result in the test on U-937 [8] and in the test with U-937 [16] was Active.

Regarding `O=C(/C=C/c1ccc(CSc2nc(O)cc(Cc3ccccc3)n2)cc1)NO`, the result in the test on U-937 [2] (Homo sapiens) was inactive. Besides, the half-maximal inhibitory concentration (IC50) was found to be 110 nM against Histone deacetylase 1, 80 nM on Histone deacetylase HD2 and 73 nM against Histone deacetylase HD1B. The Activity was determined as 30% in the test on U-937 [4] and 33% in the test with U-937 [5].

As to `O=C(CCCCCSc1nc(O)cc(C(c2ccccc2)c2ccccc2)n1)NO`, the result with U-937 [2] (Homo sapiens) was inactive.

As to `O=C(/C=C/c1ccc(CSc2nc(O)cc(-c3ccccc3)n2)cc1)NO`, the Activity was 8.8% in the test on U-937 [1], 42.5% in the test on U-937 [4] and 46% with U-937 [5]. In the test on U-937 [2] (Homo sapiens), the result was inactive. Further, the figures for the half-inhibitory concentration (IC50) against Histone deacetylase 1, at Histone deacetylase HD2 and against Histone deacetylase HD1B were 34 nM, 23 nM and 112 nM, respectively. In addition, the inhibition in test [14] was 94%; in [15], 14%. The outcome with U-937 [8], in the test with U-937 [9] and in the test with U-937 [10] was Active.

`CC(/C=C/C(=O)NO)=C\[C@@H](C)C(=O)c1ccc(N(C)C)cc1` [TRICHOSTATIN] had a 50% inhibitory concentration (IC50) against Histone deacetylase HD1B of 0.4 nM. That is a sub-nanomolar value.

For `COC(c1ccccc1)c1cc(O)nc(SCCCCCC(=O)NO)n1` (stereo not drawn), the IC50 was 82 nM on Histone deacetylase HD2 and 79 nM at Histone deacetylase HD1B.

With `O=C(CCCCCSc1nc(-c2ccccc2)cc(=O)[nH]1)NO`, 19 nM corresponded to half-maximal inhibition against Histone deacetylase HD1B (IC50). In the test on Zea mays [3], the Selectivity ratio was greater than 3.

For the compound `CCC(c1ccccc1)c1cc(=O)[nH]c(SCCCCCC(=O)NO)n1` (stereo not drawn), the half-maximal inhibitory concentration (IC50) came out at 32 nM on Histone deacetylase HD2 and 31 nM against Histone deacetylase HD1B.

As to `O=C(CCCCCCSc1nc(O)cc(-c2ccccc2)n1)NO`, the Selectivity ratio in the test with Zea mays [3] is greater than 3.

On to `O=C(CCCCCCCSc1nc(-c2ccccc2)cc(=O)[nH]1)NO`, for which the figures for the half-maximal inhibitory concentration (IC50) on Histone deacetylase HD2 and against Histone deacetylase HD1B were 42 nM and 89 nM, respectively.

Take `O=C(CCCCCCSc1nc(-c2ccccc2)cc(=O)[nH]1)NO`: the IC50 is 38 nM on Histone deacetylase HD2 and 48 nM on Histone deacetylase HD1B.

In the case of `O=C(/C=C/Sc1nc(O)cc(CCc2ccccc2)n1)NO`, the concentration for half-maximal inhibition (IC50) against Histone deacetylase HD2 is 41000 nM; against Histone deacetylase HD1B, 96000 nM.

These data come from ChEMBL document CHEMBL1137389, “Synthesis and biological properties of novel, uracil-containing histone deacetylase inhibitors” (J Med Chem, 2006).
